From ChEMBL document CHEMBL1123247, “Nucleoside conjugates. 7. Synthesis and antitumor activity of 1-beta-D-arabinofuranosylcytosine conjugates of ether lipids” (J Med Chem, 1986)
“And” between values parts separate entries of the source, which are not always exact repeats. Identical values can stand only once.

Columns and labels:
L1210 [1] = assay: Antitumor activity was determined against the ip implanted L1210 leukemia in mice by percent median survival rate (treated/control) at 32 and 66 mg/kg (treatment of 1-5qd schedule) dosage; Range is 11.0/8.0; assay type: functional, Mus musculus; conditions: route intraperitoneal
Summary of the method: (§1)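 DBA/2J mice, 23-28 g, in groups of 6, were inoculated ip with 1×10^6 L1210 cells on day 0. Dosing was ip starting 24 h later on the stated daily schedules. Conjugates were given as sonicated solutions and reference prodrugs as suspensions in 0.9% NaCl with 0.5% Tween-80. Mice were observed daily until death or 45 days. Median survival T/C was calculated from survivors per NCI protocols.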

L1210 [2] = assay: Antitumor activity was determined against the ip implanted L1210 leukemia in mice by 45-day survivors in mice at 128 and 262 mg/kg (treatment of 1qd schedule) dosage; assay type: functional, Mus musculus; conditions: route intraperitoneal
Summary of the method: (§2)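 DBA/2J mice in groups of 6 (wt 23-28 g) were inoculated ip with 1×10^6 L1210 cells on day 0. Dosing was ip from 24 h, in 0.9% NaCl with 0.5% Tween-80 (conjugates sonicated), across a range of doses. Mice were observed daily until death or 45 days. Median T/C was computed from survivors per NCI protocols, and ILS = (T/C − 1)×100.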

L1210 [3] = assay: Antitumor activity was determined against the ip implanted L1210 leukemia in mice by 45-day survivors in mice at 32 and 66 mg/kg (treatment of 1-5qd schedule) dosage; assay type: functional, Mus musculus; conditions: route intraperitoneal; summary of the method: as §2
L1210 [4] = assay: Antitumor activity was determined against the ip implanted L1210 leukemia in mice by percent increase in life span at 32 and 66 mg/kg (treatment of 1-5qd schedule) dosage; assay type: functional, Mus musculus; conditions: route intraperitoneal; summary of the method: as §2
L1210 [5] = assay: Antitumor activity was determined against the ip implanted L1210 leukemia in mice by range in survival days at 32 and 66 mg/kg (treatment of 1-5qd schedule) dosage; Range is 10-12; assay type: functional, Mus musculus; conditions: route intraperitoneal; summary of the method: as §1
L1210 [6] = assay: Antitumor activity was determined against the ip implanted L1210 leukemia in mice by median survival time at 128 and 262 mg/kg (treatment of 1qd schedule) dosage; 8.0/8.0; conditions: route intraperitoneal
L1210 [7] = assay: Antitumor activity against the ip implanted L1210 leukemia in mice expressed as optimal dose (1-5qd treatment schedule) required to produce greatest increase in life span was determined; assay type: functional, Mus musculus
Summary of the method: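 DBA/2J mice, groups of 6 (23-28 g), were inoculated ip with 1 × 10^6 L1210 cells on day 0. Dosing was ip from 24 h, in 0.9% NaCl with 0.5% Tween-80 (sonicated solution or suspension). Mice were observed daily until death or day 45. Median survival T/C followed NCI protocols, and ILS = (T/C − 1) × 100. Active range means doses giving ILS ≥25%; optimal dose means greatest ILS.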

L1210 [8] = assay: Antitumor activity was determined against the ip implanted L1210 leukemia in mice by change in […] at 128 and 262 mg/kg (treatment of 1qd schedule) dosage; assay type: functional, Mus musculus; conditions: route intraperitoneal
Summary of the method: (§3)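 DBA/2J mice, 6 per group (wt 23-28 g), inoculated ip with 1×10^6 L1210 cells on day 0. Treatment was given ip in 0.9% NaCl with 0.5% Tween-80, starting 24 h later. Weight change was taken on day 8. Mice were observed daily until death or 45 days. Median survival T/C and %ILS = (T/C − 1) × 100 came from survivors per NCI protocols, and 45-day survivors were counted.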

L1210 [9] = assay: Antitumor activity was determined against the ip implanted L1210 leukemia in mice by range in survival days at 128 and 262 mg/kg (treatment of 1qd schedule) dosage; Range is 7-8; assay type: functional, Mus musculus; conditions: route intraperitoneal; summary of the method: as §1
L1210 [10] = assay: Antitumor activity was determined against the ip implanted L1210 leukemia in mice by percent increase in life span at 128 and 262 mg/kg (treatment of 1qd schedule) dosage; assay type: functional, Mus musculus; conditions: route intraperitoneal; summary of the method: as §2
L1210 [11] = assay: Antitumor activity was determined against the ip implanted L1210 leukemia in mice by change in […] at 32 and 66 mg/kg (treatment of 1-5qd schedule) dosage; assay type: functional, Mus musculus; conditions: route intraperitoneal; summary of the method: as §3
L1210 [12] = assay: Antitumor activity was determined against the ip implanted L1210 leukemia in mice by percent increase in life span at 26 and 51 mg/kg (treatment of 1-5qd schedule) dosage; assay type: functional, Mus musculus; conditions: route intraperitoneal; summary of the method: as §2
L1210 [13] = assay: Antitumor activity was determined against the ip implanted L1210 leukemia in mice by 45-day survivors in mice at 131 and 258 mg/kg (treatment of 1qd schedule) dosage; assay type: functional, Mus musculus; conditions: route intraperitoneal; summary of the method: as §2
L1210 [14] = assay: Antitumor activity was determined against the ip implanted L1210 leukemia in mice by range in survival days at 26 and 51 mg/kg (treatment of 1-5qd schedule) dosage; Range is 11-12; assay type: functional, Mus musculus; conditions: route intraperitoneal; summary of the method: as §1
L1210 [15] = assay: Antitumor activity was determined against the ip implanted L1210 leukemia in mice by change in […] at 26 and 51 mg/kg (treatment of 1-5qd schedule) dosage; assay type: functional, Mus musculus; conditions: route intraperitoneal; summary of the method: as §3
L1210 [16] = assay: Antitumor activity was determined against the ip implanted L1210 leukemia in mice by change in […] at 131 and 258 mg/kg (treatment of 1qd schedule) dosage; assay type: functional, Mus musculus; conditions: route intraperitoneal; summary of the method: as §3
L1210 [17] = assay: Antitumor activity was determined against the ip implanted L1210 leukemia in mice by median survival time at 131 adn 258 mg/kg (treatment of 1qd schedule) dosage; 8.0/8.0; conditions: route intraperitoneal
L1210 [18] = assay: Antitumor activity was determined against the ip implanted L1210 leukemia in mice by range in survival days at 131 and 258 mg/kg (treatment of 1qd schedule) dosage; Range is 8-9; assay type: functional, Mus musculus; conditions: route intraperitoneal; summary of the method: as §1
L1210 [19] = assay: Antitumor activity was determined against the ip implanted L1210 leukemia in mice by 45-day survivors in mice at 26 and 51 mg/kg (treatment of 1-5qd schedule) dosage; assay type: functional, Mus musculus; conditions: route intraperitoneal; summary of the method: as §2
L1210 [20] = assay: Antitumor activity was determined against the ip implanted L1210 leukemia in mice by percent increase in life span at 131 and 258 mg/kg (treatment of 1qd schedule) dosage; assay type: functional, Mus musculus; conditions: route intraperitoneal; summary of the method: as §2
L1210 [21] = assay: Antitumor activity was determined against the ip implanted L1210 leukemia in mice by median survival time at 26 and 51 mg/kg (treatment of 1-5qd schedule) dosage; 11.0/8.0; conditions: route intraperitoneal

CCCCCCCCCCCCCCCCCCOCC(COP(=O)(O)O)OC(=O)CCCCCCCCCCCCCCC.Nc1ccn([C@@H]2O[C@H](COP(=O)(O)O)[C@@H](O)[C@@H]2O)c(=O)n1 (racemic)
median survival time (L1210 [1]): 11 days
Survivors (L1210 [2]): 0
Survivors (L1210 [3]): 0
ILS (L1210 [4]): 38
Range (L1210 [5]): 10
median survival time (L1210 [6]): 8 days
Optimal dose (L1210 [7]): 32 mg and 66 mg
Weight change (L1210 [8]): 3.2 g mouse-1
Range (L1210 [9]): 7
ILS (L1210 [10]): 0
Weight change (L1210 [11]): 3.5 g mouse-1

CCCCCCCCCCCCCCCCOCC(COP(=O)(O)O)OC(=O)CCCCCCCCCCCCCCC.Nc1ccn([C@@H]2O[C@H](COP(=O)(O)O)[C@@H](O)[C@@H]2O)c(=O)n1 (racemic)
ILS (L1210 [12]): 38
Survivors (L1210 [13]): 0
Range (L1210 [14]): 11
Weight change (L1210 [15]): 1.1 g mouse-1
Weight change (L1210 [16]): -0.8 g mouse-1
median survival time (L1210 [17]): 8 days
Range (L1210 [18]): 8
Survivors (L1210 [19]): 0
Optimal dose (L1210 [7]): 26 mg and 51 mg
ILS (L1210 [20]): 0
median survival time (L1210 [21]): 11 days
